Reference: ChEMBL document CHEMBL1142624, “Nematicidal constituents of the aerial parts of Lantana camara” (2000)

How the values were obtained:
Assay type in all cases: functional
[1] = tested on: Meloidogyne incognita; experiment: Nematicidal activity against Meloidogyne incognita assessed as larval mortality at 1% drug concentration after 72 hrs
Method in brief: (§1)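 Larvae were held in Petri dishes with test solutions diluted from stock to 1.0%, alongside a furadan standard and a distilled water control, at 28 ± 2 °C for up to 72 h. Each treatment was replicated twice. At 24, 48 and 72 h, one dish per treatment was scored for mortality under a stereomicroscope. Immobility was confirmed as irreversible by transfer to distilled water. Percent mortality was averaged over three replicates.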

[2] = tested on: Meloidogyne incognita; experiment: Nematicidal activity against Meloidogyne incognita assessed as larval mortality at 1% drug concentration after 24 hrs; method in brief: as §1
[3] = tested on: Meloidogyne incognita; experiment: Nematicidal activity against Meloidogyne incognita assessed as larval mortality at 1% drug concentration after 48 hrs; method in brief: as §1

| Compound | Activity [1] | Activity [2] | Activity [3] |
| --- | --- | --- | --- |
| COc1ccc(-c2cc(=O)c3c(O)c(OC)c(O[C@@H]4O[C@H](COC(C)=O)[C@@H](O)[C@H](O)[C@H]4O)cc3o2)cc1 [LANTANONE] | 95% | 90% | 95% |
| CNC(=O)Oc1cccc2c1OC(C)(C)C2 [CARBOFURAN] | 100% | 100% | 100% |
| CC(=O)O[C@@H]1C[C@@H](C)[C@H](C)[C@H]2C3=CC[C@@H]4[C@]56CC[C@@](O)(OC5)C(C)(C)C6CC[C@@]4(C)[C@]3(C)CC[C@]21C(=O)O (some centres not stated) [CAMARINIC ACID] | 100% | 100% | 100% |
| COc1ccc(-c2cc(=O)c3c(O)c(OC)c(O[C@@H]4O[C@H](CO)[C@@H](O)[C@H](O)[C@H]4O)cc3o2)cc1 [LINAROSIDE] | 90% | 85% | 90% |
